M1 antag = blocks human M1 muscarinic receptor; P11229; CHO-K1 hM1, Fluo-8 calcium fluorescence, ACh EC80 antagonist; inhibition, % at 3 µM; 360,000 tested, 1.3% active; AID 588852;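 active = percent inhibition above its own plate's cutoff, namely the mean of that plate's compound wells plus 3 SD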;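 note: peak over basal fluorescence ratio during 140 s after agonist addition; 0% = ACh EC80 plus DMSO and 100% = DMSO alone without agonist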
Target sequence (P11229 whole entry, looked up): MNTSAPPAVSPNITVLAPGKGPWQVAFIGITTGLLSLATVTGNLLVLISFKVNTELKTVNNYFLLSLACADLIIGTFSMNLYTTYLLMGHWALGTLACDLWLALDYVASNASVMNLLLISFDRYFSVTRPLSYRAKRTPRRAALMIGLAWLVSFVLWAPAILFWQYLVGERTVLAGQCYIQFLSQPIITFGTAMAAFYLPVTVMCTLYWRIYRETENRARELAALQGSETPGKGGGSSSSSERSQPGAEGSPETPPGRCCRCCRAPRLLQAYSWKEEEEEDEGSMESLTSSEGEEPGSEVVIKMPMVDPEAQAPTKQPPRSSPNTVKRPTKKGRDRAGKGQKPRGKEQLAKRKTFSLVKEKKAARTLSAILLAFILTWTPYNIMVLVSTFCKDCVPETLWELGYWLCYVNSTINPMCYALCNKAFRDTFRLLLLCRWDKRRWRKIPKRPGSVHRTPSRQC
TAAR1 agonist = agonists of human TAAR1; Q96RJ0; 360,000 tested, 0.99% active; activation, % at 3 µM; CHO RD-HGA16 TAAR1, Fluo-8 calcium fluorescence; vehicle wells 0%, saturating PEA agonist 100%;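 active = activation above the mean activation of all test compounds in the run plus 3 SD, cut at about 38% in these data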
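Repeats: no replicates (n 1) | Material: CHO-derived RD-HGA16 cells with stable Gα16 and human TAAR1 | Technique: Kinetic Fluo-8 calcium fluorescence | Schedule: 17-24 h seeding, 75 min 37 °C dye, 30 min RT | Evaluation: % activation from peak over basal fluorescence ratio, DMSO-to-PEA scaled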
CHRM1 PAM = positive allosteric modulators of human M1 muscarinic receptor; P11229; CHO-K1 hM1, Fluo-8 calcium fluorescence, ACh EC20; 0% = ACh EC20, 100% = maximal ACh; activation, % at 3 µM; 360,000 tested, 0.088% active; in the data active = activation above about 19%, passing the limit was not always enough
m5-HT2A agonist = mouse HTR2A agonism via beta-arrestin recruitment | P35363 | CHO-K1 mHTR2A beta-arrestin complementation, luminescence; percent of 30 µM serotonin response | activation, % at 7.6 µM | 360,000 tested, 0.66% active | AID 624169;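 active = activation above a run cutoff, the mean activation of all tested compounds plus 3 SD, cut at about 14% in these data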;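 note: 0% = plate median of compound wells and 100% = 30 µM serotonin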
TAAR1 antag = antagonists of human TAAR1 | inhibition, % at 3 µM | 360,000 tested, 1.5% active | CHO RD-HGA16 TAAR1, Fluo-8 calcium fluorescence, antagonist;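 active = inhibition above a per-plate cutoff, the mean inhibition of test compounds on that plate plus 3 SD, cut at about 49% in these data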;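 note: 0% = DMSO plus EC80 beta-PEA response and 100% = DMSO alone without agonist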
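Material: RD-HGA16 CHO cells with stable hTAAR1 and Gα16; Dosing: single nominal final test compound concentration of 3 µM; Schedule: seeding 17-24 h prior, 75-min 37 °C, 30-min RT dye loading; Detection: kinetic Fluo-8 calcium fluorescence measurement; Measure: % inhibition from peak post-agonist over basal fluorescence ratio; Benchmarks: vehicle and agonist controls.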
M1 ag = activates human CHRM1 receptor | P11229 | CHO-K1 hM1, Fluo-8 calcium fluorescence, agonist mode; 0% DMSO, 100% acetylcholine EC100 | activation, % at 3 µM | 360,000 tested, 0.33% active;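 active = activation above the run's mean compound activation plus 3 SD, cut at about 16% in these data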;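 note: peak over basal fluorescence ratio within a 140 s kinetic read after compound addition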
TAAR1 nonsel count = nonselective antagonism, TAAR1 counter-screen. shares compounds with TAAR1 antag. counterscreen cell line, calcium fluorescence, antagonist mode. inhibition, % at 3 µM. 2,400 tested, 77% active; in the data active = inhibition above about 22%;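 note: CHO-Ga16 host cells stimulated with ATP at an EC80 level; 0% = agonist EC80 plus vehicle and 100% = vehicle without agonist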
TAAR1 antag conf = confirmation of human TAAR1 antagonists; TAAR1-expressing cells, fluorescence antagonist read-out; inhibition, % at 3 µM; 2,400 tested, 40% active; shares compounds with TAAR1 antag; AID 651785; in the data active = inhibition above about 49%;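 note: CHO-Ga16 host cells challenged with agonist PEA near its EC80; 0% = agonist at EC80 plus vehicle and 100% = vehicle with no agonist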
Ga16 ag counter = nonselective Ga16 agonism, counter-screen; Ga16-expressing cells, calcium fluorescence, agonist counterscreen; shares compounds with TAAR1 antag; AID 651953; activation, % at 3 µM; 2,400 tested, 18% active; in the data active = activation above about 12%;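 note: 0% = vehicle wells and 100% = saturating stimulus response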
TAAR1 ag count = activates human TAAR1 in antagonist counter-screen. 2,400 tested, 2% active. activation, % at 3 µM. hTAAR1 cell line, fluorescence activation, agonist mode. shares compounds with TAAR1 antag; in the data active = activation above about 37%;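 note: CHO cells stably expressing TAAR1 with calcium dye readout; 0% = DMSO vehicle and 100% = full agonist response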
The depositor's hits bear a star; . = no result shown. Only some compounds are listed: those with a hit (about 3.9% of all), similar ones and a draw of the others.

SMILES	M1 antag	TAAR1 agonist	CHRM1 PAM	m5-HT2A agonist	TAAR1 antag	M1 ag	TAAR1 nonsel count	TAAR1 antag conf	Ga16 ag counter	TAAR1 ag count
COc1ccc(C(O)c2ncc(-c3cccc(C(F)(F)F)c3)[nH]2)cc1F (configuration not stated)	-16	16	6	-3	-14	4	.	.	.	.
Cc1cc(C)nc(NC(=NCCc2c[nH]c3ccccc23)NC(=O)c2ccco2)n1	29*	13	-4	-2	68*	1	28*	53*	7	6
O=C1C2CCCN2C(c2cccc(F)c2)N1c1cccc(Cl)c1 (configuration not stated)	-1	0	2	7	-3	-4	.	.	.	.
Cc1nc2ccccc2c2c(N)c3ccccc3n12	-1	10	3	0	56*	-1	22*	33	7	7
Cc1ccc(C(C)C)c(OCc2ccc(C(=O)N/N=C/c3cccc(O)c3O)cc2)c1	16	2	-6	-1	77*	0	47*	80*	7	12
COc1cccc(-c2csc(N3CCN(C(=S)Nc4cccc(Cl)c4)CC3)n2)c1	8	6	-2	-3	33	-4	.	.	.	.
O=C(COC(=O)c1cccc(O)c1)NC(=O)Cc1ccccc1	4	20	3	1	16	5	.	.	.	.
COc1ccc(C(c2sc3nc(C)nn3c2O)N2CCc3ccccc3C2)cc1 (configuration not stated)	-7	34	6	-1	-1	-1	.	.	.	.
CN(C)CCCNC(=O)c1ccc(Cl)c(S(=O)(=O)N2CCCCCC2)c1	-5	-1	1	2	4	-8	.	.	.	.
COc1cccc(-c2csc(N3CCN(C(=S)NCC(C)C)CC3)n2)c1	-18	6	6	-1	65*	-1	42*	44	5	0
CC(C)C[C@H](CO)N(Cc1ccccc1)S(=O)(=O)N(Cc1ccccc1)[C@@H](CO)CC(C)C	24	11	-12	9	78*	-5	34*	55*	9	10
Brc1ccc2nc(-c3ccc(CN4CCC5(CC4)CNc4ccccc45)cc3)c(-c3ccccc3)nc2c1	.	5	.	.	49*	.	26*	39	3	5
COc1cc(NC(=O)c2oc3ccccc3c2C)ccc1NC(=O)c1ccco1	26	10	-14	4	54*	-3	26*	39	7	5
O=C(COC(=O)c1ccccc1C(=O)c1ccc(Cl)c([N+](=O)[O-])c1)NC1CCCCCC1	10	13	-6	-4	74*	-4	35*	54*	9	10
C=CCNC(=O)c1oc2ccc(S(=O)(=O)N3CCC4(CC3)OCCO4)cc2c1C	0	11	3	0	-11	0	.	.	.	.
C=CCN1C(=O)CSc2ccc(C(=O)NCCC3=CCCCC3)cc21	16	20	-10	-1	55*	0	38*	50*	14*	11
C[C@H](NC(=O)c1nc[nH]c1C(=O)N[C@@H](C)C(=O)OCc1ccccc1)C(=O)OCc1ccccc1	-1	6	-5	11	58*	-5	20	36	2	0
NC(=O)c1nsc(C(=O)N(Cc2ccccc2F)C(C(=O)NCC2CCCO2)c2ccc(F)cc2)c1N (configuration not stated)	0	9	-4	-1	22	-2	.	.	.	.

Screening results: PubChem, The Scripps Research Institute Molecular Screening Center
